From PubChem BioAssay
This is a sample that favours compounds with a hit; in the whole collection about 1.8% have one here.
Fam108B counter – counter-screen for RBBP9 inhibitors: inhibitors of mouse Fam108B; recombinant Fam108B, FP-Rh probe fluorescence polarization; inhibition, % at 9.51 µM; 300,000 tested, 0.33% active; AID 1947;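 active = inhibition above the screen mean inhibition plus 3 SD, computed separately per campaign, cut at about 18% in these data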;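 note: inhibitors lower polarization as less probe binds the enzyme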
PME-1 inh – blocks human protein phosphatase methylesterase 1; recombinant PME-1, FP-Rh probe fluorescence polarization; 320,000 tested, 0.53% active; AID 2130; inhibition, % at 5.9 µM;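 active = inhibition above the campaign mean of all compounds plus 3 SD, cut at about 26% in these data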;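 note: competitive labeling of PME-1 active site by serine hydrolase directed probe; inhibitors block probe labeling so polarization falls and inhibition rises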
HTRA1 inhibitor – inhibitors of human serine peptidase HTRA1. Q92743. recombinant HTRA1, FP-rhodamine activity-based probe, fluorescence polarization. inhibition, % at 5.96 µM. 340,000 tested, 0.5% active. AID 504803; in the data active = inhibition above about 36%
Target sequence (Q92743 whole entry, looked up): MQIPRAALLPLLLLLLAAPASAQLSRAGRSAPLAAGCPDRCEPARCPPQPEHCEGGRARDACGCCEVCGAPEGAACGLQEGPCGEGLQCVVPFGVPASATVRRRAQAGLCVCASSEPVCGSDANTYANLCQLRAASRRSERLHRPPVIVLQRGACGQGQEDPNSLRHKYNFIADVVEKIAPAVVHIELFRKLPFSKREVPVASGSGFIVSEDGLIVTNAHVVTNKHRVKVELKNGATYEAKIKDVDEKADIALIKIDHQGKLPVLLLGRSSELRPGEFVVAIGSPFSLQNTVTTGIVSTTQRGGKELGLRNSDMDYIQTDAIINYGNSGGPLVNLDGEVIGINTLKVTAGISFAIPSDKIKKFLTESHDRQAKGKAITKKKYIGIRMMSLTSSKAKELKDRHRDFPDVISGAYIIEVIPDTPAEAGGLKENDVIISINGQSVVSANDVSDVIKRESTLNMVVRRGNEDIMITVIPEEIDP
TCR CD3 inh – blocks the human TCR-CD3 interaction. TAMRA-labeled TCR probe fluorescence, biochemical. inhibition, % at 9.4 µM. 360,000 tested, 0.37% active. AID 651800;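 note: recombinant mutant TCR 2C K166C tagged with TAMRA read by polarization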
ABHD4 inh – ABHD4 (mouse) inhibition, primary FP screen; Q8VD66; purified mABHD4, FP-Rh probe fluorescence polarization; inhibition, % at 8.92 µM; 370,000 tested, 0.54% active; AID 720543;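 active = inhibition exceeding the mean over every tested compound plus 3 SD, cut at about 30% in these data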
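Assay system: wild-type mouse ABHD4 protein; compound: single nominal dose of 8.92 µM, 0.89% DMSO final; schedule: 45 min + 60 min at 25 °C; measured by: FP readout, ex 525 nm / em 598 nm; evaluation: % inhibition of FP-Rh probe binding versus controls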
SIAE primary – human SIAE inhibition, primary screen. Q9HAT2. SIAE FP-Rh probe binding, fluorescence polarization. inhibition, % at 9.66 µM. 370,000 tested, 0.69% active. AID 1053197;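 active = inhibition above a cutoff: mean of compounds within the control limits plus 3 SD of those, cut at about 17% in these data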
BSA TAMRA ctr – interferes with TAMRA-BSA probe, flagging TCR-CD3 hits. shares compounds with TCR CD3 inh. inhibition, % at 9.4 µM. TAMRA-labeled BSA probe fluorescence counterscreen. 1,200 tested, 10% active; in the data active = inhibition above about 23%
TCR-CD3 conf – TCR-CD3 interaction inhibition, confirmation; shares compounds with TCR CD3 inh; TAMRA-labeled TCR probe fluorescence binding assay; inhibition, % at 9.4 µM; 1,200 tested, 48% active; AID 652036
Of the large screens only hits and unclear results are named; the others gave an inactive call (follow-up assays come after a bar, where shown). Cut-off read from the data, not from the text of the source, unless noted: active = inhibition above about 19%; inactive = the rest.

CCCC(=O)NNC(=O)c1c(O)c2ccccc2[nH]c1=O	TCR CD3 inh 34 | BSA TAMRA ctr inactive | TCR-CD3 conf 28
Cc1ccc(NC(=O)COC(=O)c2ccccc2Cl)cc1S(=O)(=O)N(C)C	none
Cc1ccccc1C(=O)Oc1cccc2c(O)cccc12	none
Oc1ccc(Nc2nc(-c3ccccc3F)nc3ccccc23)cc1	none
Cc1nn2c(-c3cccc(NC(=O)c4ccco4)c3)nnc2c2ccccc12	TCR CD3 inh 20 | BSA TAMRA ctr inactive | TCR-CD3 conf inactive
COc1ccc(NC(=S)Nc2ccccc2)cc1	none
O=C(N=C1SC2CS(=O)(=O)CC2N1Cc1ccc(F)cc1)C1CCCO1 (configuration not stated)	none
CCn1c(CSc2nc3ccccc3[nH]2)nc2cc(C(=O)O)ccc21	TCR CD3 inh 34 | BSA TAMRA ctr 57 | TCR-CD3 conf 42
COc1cc(/C=C\C(=O)NCc2ccc3c(c2)cc(C)n3C)cc(OC)c1OC	TCR CD3 inh 31 | BSA TAMRA ctr inactive | TCR-CD3 conf inactive
Cc1ccc(S(=O)(=O)N2CCC(C(=O)NNC(=O)c3ccccc3O)CC2)cc1	TCR CD3 inh 52.4 | BSA TAMRA ctr inactive | TCR-CD3 conf 36.2
CC(C)NC(=O)N[C@H]1C[C@@H]2O[C@H](CO)CC[C@@H]2O[C@@H]1CCc1ccc(-c2ccc(F)cc2)cc1	none (no result: Fam108B counter, PME-1 inh, HTRA1 inhibitor, TCR CD3 inh)
Cc1cc2cc(CNC(=O)c3ccco3)ccc2n1C	TCR CD3 inh 31 | BSA TAMRA ctr inactive | TCR-CD3 conf inactive
Cc1ccc(-n2c(O)c(C=Nc3ccccc3-c3n[nH]c(=S)[nH]c3=O)c3ccccc3c2=O)cc1C	TCR CD3 inh 22.6 (no result: Fam108B counter, PME-1 inh) | BSA TAMRA ctr inactive | TCR-CD3 conf inactive
Cc1cccc(-c2noc(CCCC(=O)N3CCOCC3)n2)c1	TCR CD3 inh 37.0 | BSA TAMRA ctr inactive | TCR-CD3 conf inactive
O=C(NNC(=O)c1ccncc1)c1ccccc1	none
Oc1c(C(Nc2cccc(C(F)(F)F)c2)c2ccncc2)ccc2cccnc12 (configuration not stated)	none
Cc1cc(C(=O)N/N=C/c2cc(Br)cc([N+](=O)[O-])c2O)c2ccccc2n1	TCR CD3 inh 41, ABHD4 inh 44 | BSA TAMRA ctr inactive | TCR-CD3 conf 43
O=C(OCC(=O)N1CCc2ccccc21)[C@@H]1CC(O)CN1S(=O)(=O)c1ccccc1[N+](=O)[O-] (some centres not stated)	none (no result: Fam108B counter, PME-1 inh)
O=C(CSc1nc2ccccc2s1)Nc1ccc2c(c1)oc1ccccc12	TCR CD3 inh 24 | BSA TAMRA ctr inactive | TCR-CD3 conf inactive
COc1ccc(CCNC(=O)C(=O)NCC2OCCN2S(=O)(=O)c2ccc(OC)cc2)cc1 (configuration not stated)	TCR CD3 inh 49 | BSA TAMRA ctr inactive | TCR-CD3 conf inactive
COc1ccc(C(=O)N/N=C\c2ccc(OC)c(COc3ccccc3Br)c2)c(OC)c1	TCR CD3 inh 26.1 | BSA TAMRA ctr inactive | TCR-CD3 conf 32.0
Clc1cccc(Cc2c(C3CCCCC3)nc3ccc(Cl)cn23)c1	none (no result: Fam108B counter, PME-1 inh, HTRA1 inhibitor)
O=C(CN1C(=O)c2ccccc2S1(=O)=O)NC1CCCC1	TCR CD3 inh 21.9 | BSA TAMRA ctr inactive | TCR-CD3 conf inactive
Cn1c(SCC(=O)N/N=C/c2cc([N+](=O)[O-])ccc2O)nnc1-c1ccccc1	TCR CD3 inh 21 | BSA TAMRA ctr inactive | TCR-CD3 conf inactive
Clc1ccc(N=c2ssnc2Cl)cc1	none
COc1ccc(/C=C(\C#N)C(=O)Nc2cccc(C)n2)cc1	none
COc1ccc(S(=O)(=O)N2CCCCCC2)cc1C(=O)N(C)CCOc1ccc(Cl)cc1	none
Brc1cccc(C=Nc2cccc3ncccc23)c1	none
NC(=O)c1nsc(C(=O)N(CC(=O)NCc2ccccc2)c2ccc(F)cc2)c1N	TCR CD3 inh 35.6 | BSA TAMRA ctr inactive | TCR-CD3 conf inactive
OC(COCc1ccccc1)CN1CCc2ccccc2C1 (configuration not stated)	none
CCOC(=O)c1cc(S(=O)(=O)NC2CCCCC2)cn1C	TCR CD3 inh 30 | BSA TAMRA ctr inactive | TCR-CD3 conf inactive
CCOC(=O)[C@]12CCCCC/C=C\1N(Cc1ccc(OC)cc1)C(=O)[C@H]2CC(=O)N1CCCC1	none (no result: Fam108B counter, PME-1 inh, HTRA1 inhibitor, TCR CD3 inh)
COc1cccc(C(=O)/C=C/Nc2ccc(NC(C)=O)cc2)c1	none
O=C(Cn1nnc(-c2ccccc2)n1)N/N=C/c1cccc([N+](=O)[O-])c1O	TCR CD3 inh 38 (no result: HTRA1 inhibitor) | BSA TAMRA ctr inactive | TCR-CD3 conf 50
CCOc1ccc(CC(=O)NCc2ccc3c(c2)cc(C)n3C)cc1	TCR CD3 inh 31 | BSA TAMRA ctr inactive | TCR-CD3 conf inactive
COc1ccc(OC)c(CN2C(=O)COc3ccccc3C2c2nnnn2C2CCCC2)c1 (configuration not stated)	none (no result: Fam108B counter, PME-1 inh, HTRA1 inhibitor, TCR CD3 inh)
CCCC[C@H](CCCc1ccc(F)cc1)CCC(=O)N(c1ccccc1)c1ccccc1	none (no result: Fam108B counter, PME-1 inh, HTRA1 inhibitor, TCR CD3 inh)
CCc1c(-c2ccccc2F)ncn1Cc1cccc(-c2ccccc2)c1	none (no result: Fam108B counter, PME-1 inh, HTRA1 inhibitor)
O=C(OCC(=O)C12CC3CC(CC(C3)C1)C2)c1ccc(O)cc1	none (no result: Fam108B counter, PME-1 inh)
O=C(OCc1ccccc1)c1ccc(Br)o1	TCR CD3 inh 48 | BSA TAMRA ctr inactive | TCR-CD3 conf inactive
C[C@H](CO)N1C[C@H](C)[C@@H](CN(C)C(=O)Nc2cccc(F)c2)OCc2cn(nn2)CCCC1=O	none (no result: Fam108B counter, PME-1 inh, HTRA1 inhibitor)
CCOC(=O)CC[C@@H]1CC[C@]2(CCCN(C(=O)c3cccnc3)C2)O1	none (no result: Fam108B counter, PME-1 inh, HTRA1 inhibitor, TCR CD3 inh)
CCOC(=O)C1CCN(C(=O)CS(=O)(=O)Cc2nc(-c3ccccc3Cl)oc2C)CC1	none
Cc1cc(C(=O)N/N=C/c2cccc([N+](=O)[O-])c2O)n[nH]1	TCR CD3 inh 29 | BSA TAMRA ctr inactive | TCR-CD3 conf inactive
COC(=O)CCC(=O)OC1(C)C(=O)C2=CN(Cc3ccco3)C(c3ccc(OC)cc3)=CC2=C(Br)C1=O (configuration not stated)	none (no result: HTRA1 inhibitor, TCR CD3 inh, ABHD4 inh, SIAE primary)
O=C(NNC(=S)Nc1ccccc1)NNC(=S)Nc1ccccc1	TCR CD3 inh 30.2 | BSA TAMRA ctr inactive | TCR-CD3 conf inactive
CCCCc1c(-c2ccccc2OC)ncn1C1CCCCC1	TCR CD3 inh 20.8 (no result: Fam108B counter, PME-1 inh, HTRA1 inhibitor) | BSA TAMRA ctr inactive | TCR-CD3 conf inactive
CC(=O)c1ccc(S(=O)(=O)Nc2cccc(-n3cnnn3)c2)cc1	TCR CD3 inh 20 | BSA TAMRA ctr inactive | TCR-CD3 conf inactive
O=C(O)c1cccc(N2C(=O)/C(=C/c3ccc(SCc4ccc(Cl)cc4)o3)SC2=S)c1	TCR CD3 inh 20, ABHD4 inh 32 (no result: Fam108B counter, PME-1 inh) | BSA TAMRA ctr inactive | TCR-CD3 conf inactive
COc1ccc(O)c(/C=N/NC(=O)c2c(C)nnn2-c2nonc2N)c1	TCR CD3 inh 25.5 | BSA TAMRA ctr inactive | TCR-CD3 conf inactive
CCc1nc2c(OCCn3cccc3)cccn2c1N(C)C(=O)c1ccco1	none (no result: Fam108B counter, PME-1 inh, HTRA1 inhibitor)
